Experimental data from ChEMBL document CHEMBL3351828, “Design and optimization of highly-selective fungal CYP51 inhibitors” (Bioorg Med Chem Lett, 2014).
≈ marks a conversion by molar mass, not a printed value.

What was measured:
Candida albicans [1] = assay: Antifungal activity against Candida albicans by broth macrodilution method; assay type: functional
Outline: (§1)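 MIC against standard ATCC isolates determined under CLSI guidelines, M27-A3 for yeasts. […] Units μg/mL.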

Candida albicans [2] = assay: Antifungal activity against Candida albicans R303 infected in CD-1 mouse assessed as reduction of kidney fungal burden at 20 mg/kg, po administered 2 hrs post infection on day 1 measured on day 2 relative to vehicle-treated control; assay type: functional
Outline: (§2)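 Female CD-1 mice (7 weeks, 18-25 g) made neutropenic with IP cyclophosphamide (150 mg/kg) on days 4 and 1 before tail-vein inoculation with C. albicans R303. Single oral dose given 2 h after infection on day 1. Kidneys harvested day 2 and homogenized in PBS. CFU/kidney counted on SDA plates from serial dilutions. Percent reduction taken versus vehicle-treated controls. Fluconazole used as positive control.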

Cytochrome P450 3A4 = Cytochrome P450 3A4 (Homo sapiens, UniProt P08684); assay: Inhibition of CYP3A4 in human hepatocytes using testosterone as substrate by HPLC/MS/MS method; assay type: ADME, cell-based, Hepatocyte
Sequence of Cytochrome P450 3A4 (P08684 whole entry): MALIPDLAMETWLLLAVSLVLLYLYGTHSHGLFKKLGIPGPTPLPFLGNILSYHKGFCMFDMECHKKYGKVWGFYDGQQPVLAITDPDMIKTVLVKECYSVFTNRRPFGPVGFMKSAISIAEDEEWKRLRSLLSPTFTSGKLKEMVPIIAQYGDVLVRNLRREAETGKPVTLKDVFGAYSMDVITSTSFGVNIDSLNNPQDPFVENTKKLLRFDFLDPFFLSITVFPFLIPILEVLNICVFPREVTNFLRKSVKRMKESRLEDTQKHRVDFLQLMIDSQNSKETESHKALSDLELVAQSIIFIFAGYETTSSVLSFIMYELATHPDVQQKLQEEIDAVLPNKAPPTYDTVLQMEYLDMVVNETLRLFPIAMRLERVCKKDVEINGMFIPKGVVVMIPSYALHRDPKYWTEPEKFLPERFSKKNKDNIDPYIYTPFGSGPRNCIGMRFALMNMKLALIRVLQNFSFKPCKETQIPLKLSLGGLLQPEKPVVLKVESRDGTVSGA

Trichophyton rubrum = assay: Antifungal activity against Trichophyton rubrum by broth macrodilution method; assay type: functional; outline: as §1
[3] = Selectivity index, ratio of IC50 for human hepatocytes CYP3A4 to MIC for Trichophyton rubrum; set-up: species or system Hepatocyte
Outline: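 CYP3A4 IC50 measured in pooled human hepatocyte microsomes with 150 μM testosterone as substrate, a concentration equal to the Km determined in the same lab. […] Selectivity index calculated as CYP3A4 IC50 (μM) divided by T. rubrum MIC (μg/mL).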

Candida albicans [4] = assay: Antifungal activity against Candida albicans R303 infected in CD-1 mouse assessed as reduction of kidney fungal burden at 10 mg/kg, po administered 2 hrs post infection on day 1 measured on day 2 relative to vehicle-treated control; assay type: functional
Outline: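 Female CD-1 mice (7 weeks, 18-25 g) made neutropenic with IP cyclophosphamide 150 mg/kg at 4 and 1 days before tail-vein inoculation with C. albicans R303. Single oral dose 2 h post-infection on day 1. Kidneys harvested day 2, homogenized in PBS, serially diluted and plated on SDA for CFU/kidney. Read-out: percent reduction in kidney fungal burden versus vehicle-treated controls.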

[5] = Selectivity for yeast CYP51 over human CYP51
[6] = system: Trichophyton mentagrophytes; assay: Antifungal activity against Trichophyton mentagrophytes infected in guinea pig dermatophytosis model assessed as mycological efficacy at 10 mg/kg, po administered for 9 days; assay type: functional
Candida albicans [7] = assay: Antifungal activity against Candida albicans infected in mouse candidiasis model assessed as reduction of kidney fungal burden at 10 mg/kg, po; assay type: functional; set-up: scale not given: the % may be the effect or the level left
[8] = Metabolic stability in human liver microsomes after 2 hrs; assay type: ADME; conditions: read-out: Stability
[9] = Half life in po dosed human; assay type: ADME, organism-based; conditions: in vivo
[10] = target: Lanosterol 14-alpha demethylase (Candida albicans (strain SC5314 / ATCC MYA-2876) (Yeast), UniProt P10613); assay: Binding affinity to Candida albicans CYP51
Sequence of Lanosterol 14-alpha demethylase (P10613 whole entry): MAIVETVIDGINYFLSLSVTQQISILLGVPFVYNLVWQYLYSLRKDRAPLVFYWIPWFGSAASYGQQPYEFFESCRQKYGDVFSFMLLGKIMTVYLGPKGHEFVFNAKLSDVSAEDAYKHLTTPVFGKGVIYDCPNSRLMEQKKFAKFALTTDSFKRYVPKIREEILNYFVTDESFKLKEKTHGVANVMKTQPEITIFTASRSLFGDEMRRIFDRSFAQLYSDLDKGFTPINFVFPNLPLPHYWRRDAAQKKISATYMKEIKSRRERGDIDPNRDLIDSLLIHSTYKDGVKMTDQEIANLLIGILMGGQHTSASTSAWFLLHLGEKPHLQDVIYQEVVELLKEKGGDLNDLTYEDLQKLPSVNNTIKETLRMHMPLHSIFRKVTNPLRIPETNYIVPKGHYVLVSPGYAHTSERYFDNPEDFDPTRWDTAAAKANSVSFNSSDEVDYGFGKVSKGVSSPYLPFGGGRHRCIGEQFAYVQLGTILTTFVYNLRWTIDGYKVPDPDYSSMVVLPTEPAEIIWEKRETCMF

Cytochrome P450 2C19 = Cytochrome P450 2C19 (Homo sapiens, UniProt P33261); assay: Inhibition of CYP2C19 (unknown origin); assay type: ADME
Sequence of Cytochrome P450 2C19 (P33261 whole entry): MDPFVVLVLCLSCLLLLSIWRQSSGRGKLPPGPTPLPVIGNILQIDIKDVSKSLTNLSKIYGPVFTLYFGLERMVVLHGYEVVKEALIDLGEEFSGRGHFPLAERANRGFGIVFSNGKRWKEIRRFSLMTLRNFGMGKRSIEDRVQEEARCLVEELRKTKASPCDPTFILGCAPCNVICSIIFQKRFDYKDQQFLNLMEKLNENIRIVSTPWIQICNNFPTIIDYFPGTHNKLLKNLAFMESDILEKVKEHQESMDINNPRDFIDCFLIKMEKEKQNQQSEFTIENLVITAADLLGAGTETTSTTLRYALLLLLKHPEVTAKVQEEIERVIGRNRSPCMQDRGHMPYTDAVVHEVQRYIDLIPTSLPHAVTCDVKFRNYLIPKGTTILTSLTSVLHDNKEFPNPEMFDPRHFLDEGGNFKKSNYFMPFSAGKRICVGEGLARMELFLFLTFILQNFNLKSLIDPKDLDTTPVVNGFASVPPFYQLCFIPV

Cytochrome P450 2C9 = Cytochrome P450 2C9 (Homo sapiens, UniProt P11712); assay: Inhibition of CYP2C9 (unknown origin); assay type: ADME
Sequence of Cytochrome P450 2C9 (P11712 whole entry): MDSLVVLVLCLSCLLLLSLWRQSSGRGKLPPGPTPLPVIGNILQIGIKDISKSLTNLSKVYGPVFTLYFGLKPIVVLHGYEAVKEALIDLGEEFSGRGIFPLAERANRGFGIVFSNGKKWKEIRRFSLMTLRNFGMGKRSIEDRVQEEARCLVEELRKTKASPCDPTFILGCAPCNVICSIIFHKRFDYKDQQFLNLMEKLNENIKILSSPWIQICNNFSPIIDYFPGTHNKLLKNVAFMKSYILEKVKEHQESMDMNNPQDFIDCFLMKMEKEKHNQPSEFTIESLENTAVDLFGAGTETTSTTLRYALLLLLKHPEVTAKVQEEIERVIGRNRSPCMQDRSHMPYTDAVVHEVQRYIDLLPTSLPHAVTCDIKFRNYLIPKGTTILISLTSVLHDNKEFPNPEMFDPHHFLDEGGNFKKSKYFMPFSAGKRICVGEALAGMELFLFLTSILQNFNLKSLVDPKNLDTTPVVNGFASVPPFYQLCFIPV

Candida albicans [11] = assay: Antifungal activity against Candida albicans R303 infected in CD-1 mouse assessed as reduction of kidney fungal burden at 50 mg/kg, po administered 2 hrs post infection on day 1 measured on day 2 relative to vehicle-treated control; assay type: functional; outline: as §2

Structure (SMILES) | MIC50 (Candida albicans [1]) | IC50 (Cytochrome P450 3A4) | further results
OC(Cn1cnnn1)(c1ccc(F)cc1F)C(F)(F)c1ccc(-c2ccc(C(F)(F)F)cc2)cn1 (stereo not given) | ≤ 0.016 µg/mL | > 60 µM | Efficacy (Candida albicans [2]): 94%
O[C@@](Cn1cnnn1)(c1ccc(F)cc1F)C(F)(F)c1ccc(-c2ccc(C(F)(F)F)cc2)cn1 | ≤ 0.001 µg/mL | 54 µM | MIC50 (Trichophyton rubrum): 0.002 µg/mL (≈ 0.00402 µM); Selectivity Index [3]: 27000
OC(Cn1cnnn1)(c1ccc(F)cc1F)C(F)(F)c1ccc(-c2ccc(F)cc2)cn1 (stereo not given) | 0.016 µg/mL (≈ 0.0358 µM) |  | Efficacy (Candida albicans [4]): 99%
C[C@@H](c1ncncc1F)[C@](O)(Cn1cnnc1)c1ccc(F)cc1F | > 16 µg/mL | 51 µM | 
CCC(C)n1ncn(-c2ccc(N3CCN(c4ccc(OCC5COC(Cn6cncn6)(c6ccc(Cl)cc6Cl)O5)cc4)CC3)cc2)c1=O (stereo not given) [ITRACONAZOLE] | 0.016 µg/mL (≈ 0.0227 µM) |  | MIC50 (Trichophyton rubrum): 0.062 µg/mL (≈ 0.0879 µM)
O[C@@](Cn1cnnn1)(c1ccc(F)cc1F)C(F)(F)c1ccc(-c2ccc(OCC(F)(F)F)cc2)cn1 [OTESECONAZOLE] | ≤ 0.001 µg/mL | 65 µM | MIC50 (Trichophyton rubrum): ≤ 0.001 µg/mL; Selectivity ratio [5]: > 2200; Activity [6]: 86%; Activity (Candida albicans [7]): 99%; remaining at 2 h [8]: > 99%; half-life [9]: > 24 h; Kd [10]: ≤ 0.039 µM; Selectivity Index [3]: >65000; IC50 (Cytochrome P450 2C19): 72 µM; IC50 (Cytochrome P450 2C9): 99 µM
OC(Cn1cnnn1)(c1ccc(F)cc1F)C(F)(F)c1ccccn1 (stereo not given) | 0.25 µg/mL (≈ 0.708 µM) | 136 µM | Efficacy (Candida albicans [11]): 98%
OC(Cn1cnnn1)(c1ccc(F)cc1F)C(F)(F)c1ccc(OCC(F)(F)F)cn1 (stereo not given) | 0.06 µg/mL (≈ 0.133 µM) | 72 µM | Efficacy (Candida albicans [11]): 81%
O[C@@](Cn1cnnn1)(c1ccc(F)cc1F)C(F)(F)c1ccc(-c2ccc(Cl)cc2)cn1 | ≤ 0.001 µg/mL | 36 µM | MIC50 (Trichophyton rubrum): 0.004 µg/mL (≈ 0.00862 µM); Selectivity Index [3]: 9000
O[C@@](Cn1cnnn1)(c1ccc(F)cc1F)C(F)(F)c1ccc(-c2ccc(OC(F)(F)F)cc2)cn1 | ≤ 0.001 µg/mL | 79 µM | MIC50 (Trichophyton rubrum): ≤ 0.001 µg/mL; Selectivity Index [3]: >79000
C[C@@H](c1ncncc1F)[C@](O)(Cn1ccnn1)c1ccc(F)cc1F | > 16 µg/mL | 8 µM | 
OC(Cn1cncn1)(Cn1cncn1)c1ccc(F)cc1F [FLUCONAZOLE] |  |  | Efficacy (Candida albicans [4]): 99%
O[C@@](Cn1cnnn1)(c1ccc(F)cc1F)C(F)(F)c1ccc(Cl)cn1 | 0.25 µg/mL (≈ 0.645 µM) | 74 µM | Efficacy (Candida albicans [11]): 100%
C[C@@H](c1ncncc1F)[C@](O)(Cn1ccnc1)c1ccc(F)cc1F | 0.5 µg/mL (≈ 1.44 µM) | 0.8 µM | 
N#Cc1ccc(-c2ccc(C(F)(F)C(O)(Cn3cnnn3)c3ccc(F)cc3F)nc2)cc1 (stereo not given) | ≤ 0.016 µg/mL | 16 µM | Efficacy (Candida albicans [11]): 100%
C[C@@H](c1ncncc1F)[C@](O)(Cn1cnnn1)c1ccc(F)cc1F | 1 µg/mL (≈ 2.85 µM) | 32 µM | 
C[C@@H](c1ncncc1F)[C@](O)(Cn1cncn1)c1ccc(F)cc1F [VORICONAZOLE] | 0.06 µg/mL (≈ 0.172 µM) |  | 
C[C@@H](c1ncncc1F)[C@](O)(Cn1ncnn1)c1ccc(F)cc1F | 8 µg/mL (≈ 22.8 µM) | 46 µM | 
